# Test results reported in ChEMBL document CHEMBL1157353, “Synthesis and biological evaluation of (-)- and (+)-debromoflustramine B and its analogues as selective butyrylcholinesterase inhibitors” (J Med Chem, 2008).
# Active and inactive are the calls of the source. No cut-off for these calls is given here.
# Biological target: T1, Cholinesterase (Homo sapiens, UniProt P06276)
# Assay: Inhibition of human plasma BChE at <10000 uM after 20 mins by Ellman's method
# Assay type: cell-free
# T1 sequence (P06276 whole entry): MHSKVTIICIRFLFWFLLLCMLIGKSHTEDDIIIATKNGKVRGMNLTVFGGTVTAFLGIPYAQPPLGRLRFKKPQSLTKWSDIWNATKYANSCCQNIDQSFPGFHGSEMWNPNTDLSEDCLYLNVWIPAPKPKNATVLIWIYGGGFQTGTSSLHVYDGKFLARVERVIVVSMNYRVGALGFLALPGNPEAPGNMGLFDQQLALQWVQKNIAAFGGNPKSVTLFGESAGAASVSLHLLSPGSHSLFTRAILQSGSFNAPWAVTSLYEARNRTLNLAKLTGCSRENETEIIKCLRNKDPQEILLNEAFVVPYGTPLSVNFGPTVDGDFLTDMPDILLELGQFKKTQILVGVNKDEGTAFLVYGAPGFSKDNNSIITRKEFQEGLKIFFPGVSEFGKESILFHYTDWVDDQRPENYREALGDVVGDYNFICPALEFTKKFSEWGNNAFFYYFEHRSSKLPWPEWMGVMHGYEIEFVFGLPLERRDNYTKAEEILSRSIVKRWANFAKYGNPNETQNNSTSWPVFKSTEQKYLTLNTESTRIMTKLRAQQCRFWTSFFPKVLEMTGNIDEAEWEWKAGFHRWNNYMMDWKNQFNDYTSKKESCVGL
row,Structure (SMILES),Activity
1,CC(C)=CCN1c2ccccc2[C@]2(CC=C(C)C)CCN(C)[C@H]12 [(-)-DEBROMOFLUSTRAMINE B],inactive
2,COc1ccc2c(c1)C1(CC=C(C)C)CCN(Cc3ccccc3)C1N2Cc1ccccc1 (configuration not stated),inactive
3,CN1CCC2(Cc3ccncc3)c3ccccc3N(Cc3ccncc3)C12 (configuration not stated),inactive
4,CC(C)CCN1c2ccccc2C2(CCC(C)C)CCN(C)C12 (configuration not stated),inactive
5,COc1ccc2c(c1)C1(Cc3ccccc3)CCN(Cc3ccccc3)C1N2Cc1ccccc1 (configuration not stated),inactive
6,CC(C)=CCC12CCN(C)C1N(C)c1ccccc12 (configuration not stated),inactive
7,CC(C)=CCN1c2ccccc2C2(CC=C(C)C)CCN(Cc3ccccc3)C12 (configuration not stated),inactive
8,CCN1c2ccccc2C2(CC)CCN(C)C12 (configuration not stated),inactive
9,CN1CCC2(Cc3ccncc3)c3ccccc3N(Cc3ccccc3)C12 (configuration not stated),inactive
10,CCCN1c2ccccc2C2(CCC)CCN(C)C12 (configuration not stated),inactive
11,CN1CCC2(C)c3ccccc3N(C)C12 (configuration not stated),inactive

# Biological target: T1, Cholinesterase
# Assay: Inhibition of human plasma BChE after 20 mins by Ellman's method
# Assay type: cell-free
# In short: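 Human plasma BChE, Ellman method, in 0.1 M phosphate buffer pH 8.0 with 340 µM butyrylthiocholine iodide. Compounds were preincubated with enzyme for 20 min at 37 °C before substrate was added, and an enzyme-free blank corrected for nonenzymatic hydrolysis. Compounds were screened at 1 mM; those giving >30% inhibition were run at nine concentrations (10-3–10-7 M), three times in triplicate. IC50 came from probit-transformed % activity versus log concentration.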
row,Structure (SMILES),IC50
1,COc1ccc2c(c1)C1(CC=C(C)C)CCN(C)C1N2CC=C(C)C (configuration not stated),4.59 µM
2,CN1CCC2(Cc3ccccc3)c3ccccc3N(Cc3ccccc3)C12 (configuration not stated),22.1 µM
3,COc1ccc2c(c1)C1(Cc3ccccc3)CCN(C)C1N2Cc1ccccc1 (configuration not stated),5.89 µM
4,CC(C)=CCN1c2ccccc2C2(CC=C(C)C)CCNC12 (configuration not stated) [DEMETHYLDEBROMOFLUSTRAMINE B],0.26 µM
5,CC(C)=CCN1c2ccccc2[C@]2(CC=C(C)C)CCN(C)[C@H]12 [(-)-DEBROMOFLUSTRAMINE B],1.37 µM
6,CC(C)=CCC12CCN(C)C1N(Cc1ccccc1)c1ccccc12 (configuration not stated),10 µM
7,CC(C)=CCN1c2ccccc2C2(CC=C(C)C)CCN(C)C12 (racemic) [(+/-)-DEBROMOFLUSTRAMINE B],2.59 µM
8,COc1ccc2c(c1)C1(CC=C(C)C)CCN(Cc3ccccc3)C1N2CC=C(C)C (configuration not stated),50 µM
9,COc1ccc2c(c1)C1(CC=C(C)C)CCN(C)C1N2Cc1ccccc1 (configuration not stated),7.54 µM
10,CC(C)=CCN1c2ccccc2[C@@]2(CC=C(C)C)CCN(C)[C@@H]12 [(+)-DEBROMOFLUSTRAMINE B],10300 µM
11,CC(C)=CCN1CCC2(CC=C(C)C)c3ccccc3N(CC=C(C)C)C12 (configuration not stated),1.72 µM
